Data set [1] has as its target DNA1. In words: Fluorescence binding assay, DNA1. The following applies: for Kd: DNA1, DNA hairpin with 5′AATT/3′TTAA. In short, it runs like this: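 The DNA hairpin was titrated into 1 μM test compound in 8 mM sodium phosphate pH 7.0, 185 mM NaCl, 1 mM EDTA. After 5 min incubation, fluorescence was read at ex 360/40 and em 460/40. Fraction bound/[nucleic acid] was plotted against fraction bound to obtain binding constants.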

Data set [2] relates to mice. The following applies: cited from earlier work.
Data set [3] relates to 5′CUG/3′GUC. The following applies: studies on 5′UTR of thymidylate synthetase mRNA; cited from earlier work.
Data set [4] addresses RNA1. The data set can be described thus: Fluorescence binding assay, RNA1. In short, it runs like this:
(§1)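 RNA hairpins were annealed in 8 mM sodium phosphate pH 7.0, 185 mM NaCl, 1 mM EDTA at 60 °C for 1 min and slowly cooled. They were titrated into 1 μM test compound in the same buffer and read after 5 min as fluorescence (ex 360/40, em 460/40). Plots were fraction bound/[RNA] versus fraction bound, fitted to a large-ligand lattice-binding equation giving the microscopic dissociation constant.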

In data set [5] the target is RNA2. In words: Fluorescence binding assay, RNA2. The following applies: RNA2, single 5′CUG/3′GUC (DM1) motif. In short, it runs like this:
as §1

Data set [6] relates to RNA3. In words: Fluorescence binding assay, RNA3. In short, it runs like this:
as §1

In data set [7] the target is RNA4. In words: Fluorescence binding assay, RNA4. In short, it runs like this:
as §1

Data set [8] has as its target RNA5. The data set can be described thus: Fluorescence binding assay, RNA5. In short, it runs like this: as §1
The target of data set [9] is RNA6. In words: Fluorescence binding assay, RNA6. In short, it runs like this:
as §1

Data set [10] concerns the target RNA7. In words: Fluorescence binding assay, RNA7. In short, it runs like this: as §1
Data set [11] has as its target RNA8. The data set can be described thus: Fluorescence binding assay, RNA8. In short, it runs like this:
as §1

Data set [12] has as its target RNA9. In words: Fluorescence binding assay, RNA9. In short, it runs like this: as §1
Data set [13] deals with RNA10. The data set can be described thus: Fluorescence binding assay, RNA10.
In data set [14] the test system is r(CUG)109. In words: Fluorescence binding assay, r. In short, it runs like this:
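r(CUG)109, transcribed from BamHI-linearised plasmid and gel-purified, was annealed at 60 °C for 1 min in pH 7.0 phosphate/185 mM NaCl/EDTA buffer. It was titrated into test compound (1 μM; 5 μM for one monomeric ligand) and fluorescence read after 5 min. Data were fitted to a lattice-binding equation with N repeat units. Selectivity = Kd(herring sperm DNA)/Kd(r(CUG)109).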

The target in data set [15] is herring sperm DNA. The data set can be described thus: Fluorescence binding assay, herring sperm DNA. In short, it runs like this:
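Herring sperm DNA was annealed at 90 °C for 3 min in 8 mM sodium phosphate pH 7.0, 185 mM NaCl, 1 mM EDTA and slowly cooled. It was titrated into 1 μM test compound, and fluorescence (ex 360/40, em 460/40) was read after 5 min. Fraction bound/[DNA] versus fraction bound was fitted to a straight line for Kd.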

The target in data set [16] is r(CUG)109-MBNL1 complex. The data set can be described thus: r. The format is biochemical.
Data set [17] concerns RNA11-MBNL1 complex. The data set can be described thus: MBNL1-RNA11. It is filed as biochemical.
Data set [18] deals with RNA12-MBNL1 complex. In words: MBNL1-RNA12. The format is biochemical.
Data set [19] has as its system RNAs containing a 1×1 nucleotide CC internal loop. The following applies: cited from earlier work.
Data set [20] concerns RNA12. In words: Binding of MBNL1 to RNA12. The following applies: MBNL1, RNA12 versus RNA11.
Data set [21] relates to RNA13. In words: Binding of MBNL1 to RNA13. The following applies: MBNL1, RNA13 versus RNA11.
In data set [22] the test system is RNA14. In words: Binding of MBNL1 to RNA14.
Data set [23] relates to RNA16. In words: Binding of MBNL1 to RNA16. The following applies: MBNL1, RNA16 versus RNA11.
The test system of data set [24] is RNA17. In words: Binding of MBNL1 to RNA17.
Data set [25] addresses r(CUG)109. The following applies: MBNL1 binding to r(CUG)109; cited from earlier work.
Data set [26] addresses RNA11. The following applies: MBNL1 binding to RNA11, gel retardation; cited from earlier work.
The target of data set [27] is RNA12. The following applies: MBNL1 binding to RNA12, gel retardation; cited from earlier work.
Data set [28] addresses RNA13. The following applies: MBNL1 binding to RNA13, gel retardation; cited from earlier work.
The target of data set [29] is RNA14. The following applies: MBNL1 binding to RNA14, gel retardation; cited from earlier work.
The target in data set [30] is RNA15. The following applies: MBNL1 binding to RNA15, gel retardation; cited from earlier work.
Data set [31] deals with RNA16. The following applies: MBNL1 binding to RNA16, gel retardation; cited from earlier work.

Read-outs that look alike come from different tables or passages of the source.

For `CN1CCN(c2ccc3[nH]c(-c4ccc5[nH]c(-c6ccc(O)cc6)nc5c4)nc3c2)CC1` [Compound 1, Hoechst 33258], the Kd (in general, the equilibrium constant for the complex coming apart) in [1] is 0.28 µM. In addition, the “tolerability and toxicity in mice” value in data set [2] was “well tolerated by and non-toxic to mice”. For the same molecule, the “affinity for 5′CUG/3′GUC” value in data set [3] was “nanomolar affinity”.

For the molecule `CN1CCN(c2ccc3nc(-c4ccc5nc(-c6cccc(OCCCC(=O)NCCCN=[N+]=[N-])c6)[nH]c5c4)[nH]c3c2)CC1` [Compound 2, meta-(N-(3-azidopropyl)-4-oxybutanamide)-Hoechst], the Kd in data set [4] (RNA1, fully paired hairpin cassette) was found to be 1.7 ± 0.07 µM; in data set [5], 0.13 ± 0.025 µM; in [6] (RNA3, 5′CUC/3′GUG) it was 1.05 ± 0.212 µM; in [7] (RNA4, 1×1 UU loop with AU closing pairs), 0.37 ± 0.107 µM; in data set [8] (RNA5, 1×1 UU loop with GU closing pairs) it was 0.81 ± 0.15 µM; in data set [9] (RNA6, 1×1 CC loop), 0.29 ± 0.05 µM. Further, the Kd in data set [10] (RNA7, 1×1 CC loop) was about 1 µM; in data set [11] (RNA8), 0.52 ± 0.018 µM; in [12] (RNA9, 1×1 AA loop (SCA3 motif)) it was 0.45 ± 0.1 µM; in data set [13] (RNA10, 1×1 AA loop), 0.82 ± 0.16 µM; in data set [1], 0.25 ± 0.063 µM; in data set [14] (r(CUG)109 hairpin, 54 DM1 motifs), 0.15 ± 0.025 µM. The Kd in data set [15] is 0.11 ± 0.019 µM. Besides, the “Specificity to RNA2” value in data set [4] (RNA1 versus RNA2) was 13.1; in data set [6] (RNA3 versus RNA2), 8.0; in data set [7] (RNA4 versus RNA2), 2.8; in data set [8] (RNA5 versus RNA2) it was 6.2; in data set [9] (RNA6 versus RNA2) it was 2.2; in [10] (RNA7 versus RNA2), “∼7.7”. Further, the “Specificity to RNA2” value in data set [11] (RNA8 versus RNA2) came out at 4.0; in data set [12] (RNA9 versus RNA2), 3.5; in data set [13] (RNA10 versus RNA2), 6.3; in data set [1] (DNA1 versus RNA2), 1.9. In data set [4] (RNA2 over RNA1), the “binds RNA2 more tightly than RNA1” value was 13 fold. The “binds RNA2 more tightly than RNA3” value in data set [6] (5′CUG/3′GUC (RNA2) versus 5′CUC/3′GUG (RNA3)) is listed as over 8 fold. The figures for the “weaker binding than to RNA2” value in data set [7] (loop GC pairs (RNA2) changed to AU (RNA4)) and in data set [8] (loop GC pairs (RNA2) changed to GU (RNA5)) were “Approximately 3 fold” and about 6 fold, respectively. In addition, the “specific for RNA2 over DNA1” value in data set [1] (RNA2 over DNA1) is on record as about 2 fold. Moreover, the “specificity for r(CUG)109 versus herring sperm DNA” value in data set [14] amounted to 0.7 fold. Besides, the “Selectivity for r(CUG)109 over herring sperm DNA” value in data set [14] (Kd herring sperm DNA divided by Kd r(CUG)109) is 0.73. The IC50 (in general, the concentration needed to halve the response being measured) in [16] (0.65 pmoles r(CUG)109 immobilized, 3.7 μM bulk yeast tRNA, 32 pmoles MBNL1) was 110 ± 20 µM; in data set [17] (RNA 11, Condition A: 7.5 pmoles of MBNL1 per well), 30.2 ± 6.8 µM; in data set [17] (RNA 11, Condition B: 2.0 pmoles of MBNL1 per well), 38.1 ± 6.9 µM; in [18] (RNA 12, Condition A: 7.5 pmoles of MBNL1 per well), 48.4 ± 9.9 µM; in data set [18] (RNA 12, Condition B: 2.0 pmoles of MBNL1 per well) it was 21.1 ± 0.5 µM. Moreover, in [16] (in the presence of bulk yeast tRNA), the “inhibition of the MBNL1-r(CUG)109 interaction” value is recorded as at least 95%.

Regarding `N=C(N)c1ccc(-c2cc3ccc(C(=N)N)cc3[nH]2)cc1` [DAPI, 2-(4-amidinophenyl)-1H-indole-6-carboxamidine], in [19], the “affinity for RNAs containing a 1×1 nucleotide CC internal loop” value was “nanomolar affinities”.

Consider `Cn1cc(NC(=O)c2cc(NC(=O)c3cc(NC=O)cn3C)cn2C)cc1C(=O)NCCC(=N)N` [distamycin], for which the “affinity for RNAs containing a 1×1 nucleotide CC internal loop” value in data set [19] is “nanomolar affinities”.

B1: MBNL1: Muscleblind-like 1 protein, alternative splicing regulator that binds expanded rCUG repeats (protein, UniProt Q9NR56 1-388, looked up)
Muscleblind-like protein 1: MAVSVTPIRDTKWLTLEVCREFQRGTCSRPDTECKFAHPSKSCQVENGRVIACFDSLKGRCSRENCKYLHPPPHLKTQLEINGRNNLIQQKNMAMLAQQMQLANAMMPGAPLQPVPMFSVAPSLATNASAAAFNPYLGPVSPSLVPAEILPTAPMLVTGNPGVPVPAAAAAAAQKLMRTDRLEVCREYQRGNCNRGENDCRFAHPADSTMIDTNDNTVTVCMDYIKGRCSREKCKYFHPPAHLQAKIKAAQYQVNQAAAAQAAATAAAMTQSAVKSLKRPLEATFDLGIPQAVLPPLPKRPALEKTNGATAVFNTGIFQYQQALANMQLQQHTAFLPPVPMVHGATPATVSAATTSATSVPFAATATANQIPIISAEHLTSHKYVTQM
Turning to B1, the “Specificity to DM1 RNA11” value in data set [20] was 2.5; in data set [21], 0.8; in [22] (MBNL1, RNA14 versus RNA11), 0.5; in data set [23], 3.7; in [24] (MBNL1, RNA17 versus RNA11) it was over 4. Further, the “weaker than the DM1-MBNL1 complex” value in [20] turned out to be 2.5 fold. In addition, the “higher affinity than the DM1-MBNL1 complex” value in data set [22] (MBNL1, DM2 RNA14) is on record as 2 fold. Besides, the Kd in data set [24] (MBNL1 binding to fully paired RNA17) was over 1 µM; in data set [25] it was 0.3 ± 0.093 µM; in data set [26], 0.25 ± 0.01 µM; in data set [27] it was 0.63 ± 0.07 µM; in [28], 0.2 ± 0.03 µM; in data set [29], 0.12 ± 0.04 µM. In addition, the Kd was over 2.5 µM in data set [30] and 0.92 ± 0.15 µM in [31].

These data come from PMC2731475 (Journal of the American Chemical Society, 2009).
